# Published values of several laboratories.
# Target: Protein kinase C theta type (PRKCQ, Homo sapiens, UniProt Q04759)
Structure (SMILES),observed,method,concentration,remaining binding [%]
N[C@H]1CCN(c2nccc(-c3cnn4ncccc34)n2)C1,binding,,1 µM,74
O=C(NCCCN1CCOCC1)c1ccc(Nc2nccc(-c3cc4ccccc4s3)n2)cc1,binding,competition with immobilised ligand,1 µM,100
Cc1cc(NC(=O)c2cccc(S(F)(F)(F)(F)F)c2)cc(-n2ccn3nc(-c4cccnc4)cc23)c1,cell-free assay,competition with immobilised ligand,1 µM,60.3
CN(C)c1nccc(-c2cnn3ncccc23)n1,binding,,1 µM,88
O=C(Nc1c[nH]nc1C(=O)NC1CCNCC1)c1cc(F)cc(F)c1,binding,competition with immobilised ligand,1 µM,100
O=C(NCCCN1CCOCC1)c1ccc(Nc2ncc(Cl)c(-c3ccc(Cl)s3)n2)cc1,binding,competition with immobilised ligand,1 µM,100
COc1ccnn2ncc(-c3ccnc(N(C)C)n3)c12,binding,,1 µM,81
CN(c1ccnc(CNc2nc(Nc3ccc4c(c3)CC(=O)N4)ncc2C(F)(F)F)n1)S(C)(=O)=O,cell-free assay,competition with immobilised ligand,1 µM,55
COc1cnc(Nc2cccc(S(N)(=O)=O)c2)nc1N1CCN(c2ccccc2)CC1,binding,competition with immobilised ligand,1 µM,94
Nc1c(C(=O)NCc2ccc(C(=O)NCCCC3CCCCC3)cc2)cnn1-c1ccccc1,cell-free assay,competition with immobilised ligand,0.1 µM,100
Cc1cnn2ncc(-c3ccnc(N(C)C)n3)c2c1,binding,,1 µM,99
CCN1CCN(Cc2ccc(C(=O)Nc3ccc(C)c(Oc4ccc5c(c4)CC(=O)N5)c3)cc2C(F)(F)F)CC1,binding,competition with immobilised ligand,1 µM,100
CN(C)c1nccc(-c2cnc3ncccn23)n1,binding,,1 µM,75
C=CC(=O)N1CCC(C(=O)NCC(=O)N2CCN(c3nc(-c4cnc(N)nc4C(F)F)nc(N4CCOCC4)n3)CC2)CC1,binding,competition with immobilised ligand,1 µM,83
FC(F)(F)Oc1cccc(-c2cnc3ccc(-c4ccncc4)nn23)c1,cell-free assay,competition with immobilised ligand,5 µM,85
COc1cnc(Nc2cccc(S(N)(=O)=O)c2)nc1N1CCN(c2ccccc2)C(=O)C1,binding,competition with immobilised ligand,1 µM,100
C[C@@H]1CN(c2cc(-c3nn(C)c4ccc(OC5(C)CC5)cc34)ncn2)C[C@H](C)O1,cell-free assay,competition with immobilised ligand,1 µM,91
O=C(c1ccc(Nc2ncc(Cl)c(-c3ccc(Cl)s3)n2)cc1)N1CCC(N2CCCC2)CC1,binding,competition with immobilised ligand,1 µM,60
CN(c1nccc(-c2cnn3ncccc23)n1)C1CC1,binding,,1 µM,100
CO[C@H]1CC[C@H](CNc2ccc(S(=O)(=O)NC(=O)c3ccc(N4CCN(CC5=C(c6ccc(Cl)cc6)CC(C)(C)CC5)CC4)cc3Oc3cnc4[nH]ccc4c3)cc2[N+](=O)[O-])CC1,cell-free assay,competition with immobilised ligand,1 µM,89
C[C@H]1CCN(c2nccc(-c3cnn4ncccc34)n2)C1,binding,,1 µM,100
CN(C)CC#Cc1ccc(OCCCc2sc(N3CCc4cccc(C(=O)Nc5nc6ccccc6s5)c4C3)nc2C(=O)O)c(F)c1,cell-free assay,competition with immobilised ligand,1 µM,92
